# High-throughput results deposited in PubChem BioAssay by The Scripps Research Institute Molecular Screening Center.
# MsrA inhibitor = bovine MsrA inhibition | inhibition, % at 15.5 µM | purified bovine MsrA, absorbance read-out | 360,000 tested, 0.75% active; in the data active = inhibition above about 4.5%
# VIM-2 inh = blocks Pseudomonas aeruginosa VIM-2 metallo-beta-lactamase; inhibition, % at 5.6 µM; purified VIM-2, nitrocefin hydrolysis, epi-absorbance fluorescence; AID 1527; 290,000 tested, 0.89% active;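 active = inhibition above the mean of all tested compounds plus 3 SD, cutoff set per screening run, cut at about 7.5% in these data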;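 also: red hydrolysis product quenches plate fluorescence so inhibitors raise well fluorescence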
# IMP-1 inh = blocks Pseudomonas aeruginosa IMP-1 metallo-beta-lactamase. purified IMP-1, nitrocefin hydrolysis, epi-absorbance fluorescence. inhibition, % at 5.6 µM. 290,000 tested, 0.45% active. AID 1556;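 active = inhibition above the mean plus 3 SD of all compounds in the same screening run, cut at about 4.5% in these data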
#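 Assay system: purified recombinant IMP-1 beta-lactamase. Input: IMP-1 0.2 nM before substrate addition. Buffer or medium: Zinc- and detergent-supplemented HEPES buffer, pH 7.1. Schedule: 25 °C, 15 min preincubation, 25 min reaction. Signal: Epi-absorbance fluorescence, 480 nm excitation, 530 nm emission. Evaluation: percent inhibition from optical density relative to buffer-blank wells.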
# PKA-R2B activ = PKA-R2B complex activation. activation, % at 11.4 µM. AID 504700. P22694+P31323. 340,000 tested, 0.079% active. PKA-R2B holoenzyme dissociation, Cy5-IP20 fluorescence polarization; R2B truncated from residue 108, S112A mutant; 0% DMSO only, 100% 113 µM cGMP;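 active = activation above a cutoff set at the mean over all compounds plus 3 SD, cut at about 18% in these data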;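 also: higher means more holoenzyme dissociation and a rise in polarization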
# Target sequence (P31323 whole entry, looked up, other chains not shown, the tested form may be a part): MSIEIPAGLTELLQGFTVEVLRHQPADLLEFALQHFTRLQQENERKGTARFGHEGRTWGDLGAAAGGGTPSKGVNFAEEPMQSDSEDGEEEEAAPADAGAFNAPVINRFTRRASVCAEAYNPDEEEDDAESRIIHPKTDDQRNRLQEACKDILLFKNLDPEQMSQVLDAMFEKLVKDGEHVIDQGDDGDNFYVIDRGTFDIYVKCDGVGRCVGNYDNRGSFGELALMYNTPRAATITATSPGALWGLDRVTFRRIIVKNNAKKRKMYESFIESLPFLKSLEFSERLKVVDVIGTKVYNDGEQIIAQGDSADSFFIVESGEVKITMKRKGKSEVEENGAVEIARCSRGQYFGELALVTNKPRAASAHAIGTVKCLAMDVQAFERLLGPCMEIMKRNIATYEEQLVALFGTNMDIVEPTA
# PKA-R1A activ = activators of PKA-R1A complex. P00514+P68181. PKA-R1A dissociation, Cy5-IP20 fluorescence polarization; scaled: DMSO 0%, 113 µM cGMP 100%. activation, % at 11.4 µM. 340,000 tested, 0.083% active;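 active = percent activation above the mean of all tested compounds plus 3 SD, cut at about 19% in these data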;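 also: higher means more PKAc released from R1A so a rise in polarization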
# bovine MsrA act = bovine methionine sulfoxide reductase A activation. purified bovine MsrA, absorbance read-out. 360,000 tested, 0.3% active. activation, % at 10.6 µM; in the data active = activation above about 7.5%
# A number is an active result; n = inactive; x = not tested or not shown. A selection: hits, their analogues and other compounds. The true share with any hit is near 2.1%.
SMILES,MsrA inhibitor,VIM-2 inh,IMP-1 inh,PKA-R2B activ,PKA-R1A activ,bovine MsrA act
CC1=Nn2c(nc3sc4c(c3c2=O)CCCC4)SC1,n,n,n,n,n,n
O=c1[nH]cc(N=Cc2cc(Cl)cc(Cl)c2O)c(=O)[nH]1,n,n,11.5,n,n,n
CC(C)(C)Cc1nnc(NS(=O)(=O)Cc2ccccc2)s1,n,9.0,n,n,n,n
Cc1ccc2nc3c(c(Nc4cccc(O)c4)c2c1)CCC3,n,9.4,n,n,n,n
O=C(CCSc1ccccc1)Nc1ccc(S(=O)(=O)N2CCOCC2)cc1,n,n,47,n,n,n
CCN(CC)C(=O)c1ccc(CS(=O)(=O)Cc2ccccc2)cc1,n,n,n,n,n,n
COc1cc(CNCc2ccccn2)ccc1OCc1ccc(Cl)c(Cl)c1,n,10.1,n,n,n,n
CC(C)N=C(NC#N)SCC(=O)NC(C)(C)C,n,n,n,n,n,n
COC(=O)c1cc2c(c3c4cc(C)ccc4n(S(=O)(=O)c4ccc(C)cc4)c13)C(=O)N(Cc1ccccc1)C2,n,x,x,x,x,x
O=C(CSc1cccc2cccnc12)OCC(=O)c1ccc(Br)cc1,n,n,5.3,n,n,n
CCCCC1(C)OC(=O)C(=Cc2ccc(-c3ccc(Cl)c(C(=O)O)c3)o2)C(=O)O1 (stereo unspecified),n,n,28.7,n,n,n
Cc1ccc(C(=O)NCCN(C)C)cc1C,n,n,5.4,n,n,n
Cc1c(OCC(=O)N2C[C@H]3C[C@@H](C2)c2cccc(=O)n2C3)ccc2c3c(c(=O)oc12)CCC3,n,11.7,n,n,n,n
COC(=O)c1c(NC(=O)C2=COCCO2)sc(C)c1C,n,x,x,n,n,n
CC1CCN(C(=O)CCn2c(=O)oc3ccc(Cl)cc32)CC1,n,x,x,n,n,n
CCOC(=O)C(=CNc1ccc(-c2ccco2)c(Cl)c1)C(=O)OCC,n,n,6.4,n,n,n
CCOC(=O)N1CCN(C(=O)C[C@@H]2C[C@@]3(C(=O)OC)CCCCC=C3N(Cc3ccc(Cl)cc3Cl)C2=O)CC1,n,x,x,x,x,n
N#C/C(=C\c1ccc[nH]1)C(=O)NCC1CCCO1 (stereo unspecified),n,n,n,n,n,n
CCn1c(SC(=O)NC2CCCCC2)nnc1-c1cccs1,n,11,n,n,n,n
COCCn1c(N)c(Sc2ccccc2)c(=O)[nH]c1=O,n,n,n,n,n,n
Cc1ccc(-c2c(C(=O)Nc3ccccc3C)c(C)[nH]c(=S)c2C#N)o1,n,n,5.7,x,x,n
CCc1nn(CC(=O)NCCN2CCOCC2)c(=O)c2cc3c(OC)cccc3n12,n,8.8,n,n,n,n
COC(=O)c1cccc(Nc2c3c(nc4ccccc24)CCC3)c1,n,8.1,n,n,n,n
O=c1c2cc(F)ccc2sn1-c1ccc(F)cc1,x,x,x,n,n,n
Cc1cc(NCc2ccccn2)n2c(nc3ccccc32)c1C#N,n,11.7,n,n,n,n
SMILES,MsrA inhibitor,VIM-2 inh,IMP-1 inh,PKA-R2B activ,PKA-R1A activ,bovine MsrA act
COC(=O)[C@]12CCCCC=C1N(CCC1=CCCCC1)C(=O)[C@H](CC(=O)N1CCN(C(=O)c3ccco3)CC1)C2,n,x,x,x,x,n
O=C(COC(=O)C1CC2CCCC(C1)C2=O)NNC(=O)c1ccccc1Br (stereo unspecified),n,x,x,n,n,n
Cc1ccc2nc(SCC(=O)Nc3cccc(Cl)c3)nc(=O)n2c1,n,x,x,n,n,n
O=Cc1c(NCc2ccc(F)cc2)c2ccccc2[nH]c1=O,n,n,n,n,n,n
O=C(NCCNc1ccc2ccccc2c1)c1cccn2c(=O)c3sccc3nc12,x,8.1,n,x,x,x
COc1cc(CCNC(=O)c2ccccc2NC(=O)C2=C(C)OCCS2)cc(OC)c1OC,n,n,n,n,n,n
S=c1[nH]nc(CCc2nc3ccccc3[nH]2)n1-c1ccccc1,n,7.8,n,n,n,n
COc1ccc(C2=[N+](C)CCn3cccc32)c(OC)c1,n,n,7.2,n,n,n
COC(=O)C1C(=O)C2=C(CC1C)NC(C)=C(C(=O)OC(C)C)C2c1ccc(OC)c(O)c1 (stereo unspecified),n,n,n,n,20,n
O=C(NC1CCN(Cc2ccccc2)CC1)c1cn(-c2ccccc2)nc1-c1cccnc1,n,x,x,n,n,n
COc1ccc(CC(=O)N2N=C(c3ccncc3)CC2(O)C(F)(F)F)cc1 (stereo unspecified),n,n,n,n,n,n
COc1ccc(Cl)cc1NC(=O)CN(C)C(=O)c1sccc1-c1ccccc1,n,x,x,n,n,n
O=C(N/N=C/c1ccc[nH]1)c1ccccc1O,n,n,n,n,n,n
N#Cc1nc(-c2ccc(OCc3ccc(Cl)cc3)cc2)oc1NCCCn1ccnc1,n,n,n,n,n,n
COc1ccccc1C1C(C(N)=O)=C(C)Nc2nc(-c3ccccc3Cl)nn21 (stereo unspecified),n,n,n,n,n,n
CCOc1ccc(Cl)cc1-c1cc(C(=O)NCc2cc(C(F)(F)F)cc(C(F)(F)F)c2)[nH]n1,n,x,x,x,x,n
CCCCn1c2ccc(F)cc2c2nnc(SCCN3CCCCC3)nc21,n,8.4,n,n,n,n
CCOC(=O)C1CCN(C(=O)NS(=O)(=O)c2ccc(C)cc2)CC1,n,n,9.6,n,n,n
CC1=CC(=O)c2c(O)ccc(O)c2C1=O,x,n,5.3,x,x,x
Cc1ccc2c(=O)n3c(nc2c1)C(Cc1ccccc1)NC(=O)c1cc2ccccc2cc1-3 (stereo unspecified),n,x,x,n,n,n
COc1ccc(Br)cc1/C=N/N1C(=O)CSC1=S,n,n,17,n,n,n
CCN(CC)C(=O)C1=C(C)N(CCCOC)C(=O)C(CC(=O)NCC2CCCCC2)C1 (stereo unspecified),n,x,x,n,n,n
CC(=O)c1cccc(Nc2cc(C)nc3ccc(C)cc23)c1,n,9.8,n,n,n,n
COC(=O)c1cccc(-n2c(C)cc(/C=C3\SC(=O)NC3=O)c2C)c1,n,x,x,n,n,n
CCn1c(C)nc2cc(C(=O)N/N=C/c3ccc(OC)cc3)ccc21,n,n,n,x,x,n
CC1=CC(C)(C)N(S(=O)(=O)c2ccc(C)cc2)c2cc(C)ccc21,n,n,n,n,n,n
CCCCc1nc2cc(C(=O)NC(C)c3cnn(C)c3)ccc2o1 (stereo unspecified),n,n,25,n,n,n
CCOC(=O)C1CCN(c2cc3c(cc2NC(=O)c2ccccc2F)n(C)c(=O)n3C)CC1,n,n,18,n,n,n
COc1ccccc1/C=N/NC(=O)c1ccc2c(c1)OCO2,n,n,n,n,n,n
Nc1[nH]c(C(=O)c2ccc(Cl)cc2)c(-c2ccc(Br)cc2)c1C(=O)NCc1ccc(Cl)cc1Cl,n,x,x,x,x,x
